Results published in ChEMBL document CHEMBL4316619 (Bioorg Med Chem Lett, 2019).
Calls of active or inactive are those of the source. No cut-off for these calls is given here.

Tests used:
Influenza A virus [1] = experiment: Antiviral activity against Influenza A virus A/PR/8/34 (H1N1) infected in MDCK cells assessed as fold reduction in virus titer at 10 uM measured after 48 hrs by hemagglutination assay relative to control; assay type: functional, A/Puerto Rico/8/1934(H1N1)
Outline: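 MDCK cells were infected with A/PR/8/34 (H1N1) at MOI 0.1 and incubated with compound for 48 h. Supernatant virus was then quantified by hemagglutination assay and standard TCID50 analysis. The single-concentration screen used 10 μM and reports fold reduction in titer. Dose-response runs used triplicate cultures, with percent titer decrease back-calculated from TCID50.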

MDCK = experiment: Cytotoxicity against MDCK cells assessed as reduction in cell viability measured after 48 hrs by CellTiter Glo assay; assay type: cell-based, Canis lupus familiaris; settings: dog
Outline: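 MDCK cells were incubated with compound under the conditions of the 48 h replication assay. Cytotoxicity was read with the CellTiter-Glo ATP viability assay. Follow-up viability testing used 5, 10, 50 and 100 μM.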

Influenza A virus [2] = experiment: Antiviral activity against Influenza A virus (A/California/7/2009(H1N1)) infected in MDCK cells assessed as reduction in virus-induced cytopathic effect measured on day 5 by Celltiter-Glo luminescence assay; assay type: functional, organism-based; settings: 120 h
Outline: (§1)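 MDCK cells were infected with seasonal influenza A strains through NIAID resources and scored for protection from virus-induced cell death. Compounds were tested at four concentrations (0.8, 4, 20, 100 μM). EC50/EC90 (reduction of viral cell death) and CC50 (reduction of cell viability) were derived in μM, and SI50 = CC50/EC50.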

[3] = Cytotoxicity against MDCK cells assessed as reduction in cell viability measured on day 5 by Celltiter-Glo luminescence assay; assay type: cell-based, Canis lupus familiaris; settings: dog, MDCK cells; outline: as §1
Influenza A virus H3N2 = experiment: Antiviral activity against Influenza A virus (A/Brisbane/10/2007(H3N2)) infected in MDCK cells assessed as reduction in virus-induced cytopathic effect measured on day 5 by Celltiter-Glo luminescence assay; assay type: functional, organism-based; settings: 120 h; outline: as §1
Influenza B virus = experiment: Antiviral activity against Influenza B virus (B/Brisbane/60/2008) infected in MDCK cells assessed as reduction in virus-induced cytopathic effect measured on day 5 by Celltiter-Glo luminescence assay; assay type: functional, organism-based
Saccharomyces cerevisiae = experiment: Effect on growth of Yeast 9526-6-2 harboring pYES at 50 uM measured up to 60 hrs; assay type: organism-based; settings: in vivo
Outline: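 Control yeast carrying empty pYES and NS1-expressing NS1-pYES strain grown with DMSO or compound at 50 μM. Growth measured as OD600 at 22, 42 and 60 h.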

[4] = biological target: Non-structural protein 1 (Influenza A virus (strain A/Puerto Rico/8/1934 H1N1)) (UniProt P03496); experiment: Inhibition of NS1 in Influenza A virus A/PR/8/34 (H1N1) infected in MDCK cells assessed as restoration of protein-induced reduction in IFN-beta mRNA expression at 20 uM measured after 6 hrs by RT-PCR analysis; assay type: cell-based; settings: Influenza A virus (A/Puerto Rico/8/1934(H1N1))
Outline: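 MDCK cells infected with A/PR/8/34 at MOI 2 and incubated 6 h with compound at 20 μM. Cells harvested; IFN-β and β-actin mRNA detected by RT-PCR. Poly(I:C) lane serves as positive control for IFN-β induction.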

Influenza A virus [5] = experiment: Effect on NS1 protein expression in Influenza A virus A/PR/8/34 (H1N1) infected in MDCK cells at 20 uM by Western blot analysis; assay type: functional, organism-based; settings: A/Puerto Rico/8/1934(H1N1)
Outline: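 MDCK cells, uninfected or infected with A/PR/8/34, treated with DMSO or compound at 20 μM. NS1 protein detected by Western blot, with α-tubulin as loading control.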

[6] = biological target: Non-structural protein 1 (Influenza A virus (strain A/Puerto Rico/8/1934 H1N1)) (UniProt P03496); experiment: Inhibition of Influenza A virus A/PR/8/34 (H1N1) NS1 expressed in 293 cells assessed as increase in poly(I:C)-induced IFN-beta reporter activity treated 16 hrs […] measured after 24 hrs by luciferase reporter gene assay; assay type: cell-based; settings: Influenza A virus (A/Puerto Rico/8/1934(H1N1))
Outline: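 293 cells co-transfected with a human IFN-β promoter-driven firefly luciferase reporter and NS1 expression constructs. At 16 h post-transfection, poly(I:C) 50 μg/mL plus compound (20 μM) or 1% DMSO added for a further 24 h; luciferase read by luminometer. Untransfected cells serve as baseline.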

[7] = biological target: Luciferin 4-monooxygenase (Photinus pyralis) (UniProt P08659); experiment: Effect on firefly luciferase activity expressed in 293 cells at 50 uM by luminescence assay; assay type: cell-based
[8] = Aqueous kinetic solubility of the compound; assay type: physicochemical; settings: buffer
[9] = Stability of the compound in mouse liver microsomes assessed as parent compound remaining measured immediately; assay type: ADME, Microsome; settings: read-out: Stability
Outline: (§2)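 Mouse liver microsomes; percent parent compound remaining measured at 0, 15 and 30 min.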

[10] = Stability of the compound in mouse liver microsomes assessed as parent compound remaining measured after 15 mins; assay type: ADME, Microsome; settings: read-out: Stability; outline: as §2
[11] = Stability of the compound in mouse liver microsomes assessed as parent compound remaining measured after 30 mins; assay type: ADME, Microsome; settings: read-out: Stability; outline: as §2
[12] = Apparent permeability across apical to basolateral side in human Caco2 cells measured after 2 hrs; assay type: ADME, cell-based; settings: caco-2, 2 h
Outline: (§3)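 Permeability was measured across Caco-2 monolayers in both directions, apical to basolateral and basolateral to apical. […] Runs were done with and without 3% BSA, and mass recovery (%) was reported for each direction. Efflux ratio = Papp B→A / Papp A→B.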

[13] = Apparent permeability across basolateral to apical side in human Caco2 cells measured after 2 hrs; assay type: ADME, cell-based; settings: caco-2, 2 h; outline: as §3

Sequence of Non-structural protein 1 (Influenza A virus (strain A/Puerto Rico/8/1934 H1N1)) (P03496 whole entry): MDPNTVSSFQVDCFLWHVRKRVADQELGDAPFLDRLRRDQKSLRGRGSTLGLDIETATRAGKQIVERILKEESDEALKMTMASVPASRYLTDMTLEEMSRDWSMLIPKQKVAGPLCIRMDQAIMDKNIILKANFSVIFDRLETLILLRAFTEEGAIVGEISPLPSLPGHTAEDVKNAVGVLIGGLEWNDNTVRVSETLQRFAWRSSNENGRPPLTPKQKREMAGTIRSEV
Sequence of Luciferin 4-monooxygenase (Photinus pyralis) (P08659 whole entry): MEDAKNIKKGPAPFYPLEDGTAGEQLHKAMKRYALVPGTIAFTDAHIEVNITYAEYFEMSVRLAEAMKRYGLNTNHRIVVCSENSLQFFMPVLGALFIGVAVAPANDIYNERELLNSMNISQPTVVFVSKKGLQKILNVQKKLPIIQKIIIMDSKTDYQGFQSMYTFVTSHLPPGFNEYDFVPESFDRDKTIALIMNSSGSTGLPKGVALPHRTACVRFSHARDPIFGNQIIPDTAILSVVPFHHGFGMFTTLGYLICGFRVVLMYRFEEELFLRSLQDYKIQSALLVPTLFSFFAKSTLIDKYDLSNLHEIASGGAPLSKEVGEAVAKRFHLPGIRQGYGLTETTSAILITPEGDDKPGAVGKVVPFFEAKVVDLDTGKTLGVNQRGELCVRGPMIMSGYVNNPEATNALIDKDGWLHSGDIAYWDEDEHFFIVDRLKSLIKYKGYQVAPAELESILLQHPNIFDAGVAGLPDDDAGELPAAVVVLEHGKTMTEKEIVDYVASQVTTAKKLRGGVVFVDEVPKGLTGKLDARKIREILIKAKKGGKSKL

Q: Which “fold change (FC)” value (Influenza A virus [1]) does the source give for `COc1cc(-c2c(C#N)c(N)nc3c2c(C)nn3-c2ccccc2)cc(OC)c1OC` here?
A: 16

Q: What about the Activity (MDCK) of the same compound?
A: Non-Toxic

Q: With `COc1cc(-c2c3c(C)nn(-c4ccccc4)c3nc3[nH]c(=O)[nH]c(=O)c23)cc(OC)c1O` as the compound, how does the “fold change (FC)” value (Influenza A virus [1]) read?
A: 4

Q: What about the Activity (MDCK) of the same compound?
A: Non-Toxic

Q: With `COc1cc(-c2ccnc3c2c(C)nn3-c2ccccc2)ccc1O` as the compound, how does the “fold change (FC)” value (Influenza A virus [1]) read?
A: 2

Q: And the Activity (MDCK)?
A: Non-Toxic

Q: For `COc1cc(-c2c(C#N)c(N)nc3c2c(C)nn3-c2ccc(Cl)cc2)cc(OC)c1OC`, which “fold change (FC)” value (Influenza A virus [1]) is on record?
A: 0

Q: What about the Activity (MDCK) of the same compound?
A: Non-Toxic

Q: What does the source list for `COc1cccc(-n2nc(C)c3c(-c4ccc(O)c(OC)c4)ccnc32)c1`?
A: fold change (FC) (Influenza A virus [1]): 0; Activity (MDCK): Non-Toxic

Q: Which results are given for `COc1cc(-c2c(C#N)c(N)nc3c2c(C)nn3-c2ccc(C)cc2)cc(OC)c1OC`?
A: fold change (FC) (Influenza A virus [1]): 32; Activity (MDCK): Non-Toxic

Q: With `COc1ccc(-c2c(C#N)c(N)nc3c2c(C)nn3-c2ccc(C)cc2)cc1OC` as the compound, how does the “fold change (FC)” value (Influenza A virus [1]) read?
A: 0

Q: And the Activity (MDCK)?
A: Non-Toxic

Q: With `COc1ccc(-c2c3c(C)nn(-c4ccccc4)c3nc3[nH]c(=O)[nH]c(=O)c23)cc1OC` as the compound, how does the “fold change (FC)” value (Influenza A virus [1]) read?
A: 4

Q: And the Activity (MDCK)?
A: Non-Toxic

Q: Which results are given for `COc1cc(-c2ccnc3c2c(C)nn3-c2cccc(F)c2)ccc1O`?
A: fold change (FC) (Influenza A virus [1]): 0; Activity (MDCK): Non-Toxic

Q: With `COc1cc(-c2c(C#N)c(N)nc3c2c(C)nn3-c2ccc(Cl)cc2)ccc1O` as the compound, how does the “fold change (FC)” value (Influenza A virus [1]) read?
A: 32

Q: And the Activity (MDCK)?
A: Non-Toxic

Q: With `COc1ccc(-c2c(C#N)c(O)nc3c2c(C)nn3-c2ccccc2)cc1OC` as the compound, how does the “fold change (FC)” value (Influenza A virus [1]) read?
A: 2

Q: And the Activity (MDCK)?
A: Non-Toxic

Q: With `CCOC(=O)c1cnc2c(c(C)nn2-c2ccc(F)cc2)c1-c1ccc(O)c(OC)c1` as the compound, how does the “fold change (FC)” value (Influenza A virus [1]) read?
A: 16

Q: What about the Activity (MDCK) of the same compound?
A: Non-Toxic

Q: With `Cc1ccc(-n2nc(C)c3c(-c4ccc(O)c(O)c4)c(C#N)c(N)nc32)cc1` as the compound, how does the “fold change (FC)” value (Influenza A virus [1]) read?
A: 64

Q: And the Activity (MDCK)?
A: Non-Toxic

Q: Which “fold change (FC)” value (Influenza A virus [1]) does the source give for `COc1cc(-c2c(C#N)c(N)nc3c2c(C)nn3-c2ccc(F)cc2)ccc1O` here?
A: 256

Q: And the Activity (MDCK)?
A: Non-Toxic

Q: What about the EC50 (Influenza A virus [2]) of the same compound?
A: 2.1 µM

Q: What about the EC90 (Influenza A virus [2]) of the same compound?
A: 4.6 µM

Q: And the CC50 at 5 day [3]?
A: 24.7 to 48.3 µM

Q: And the EC50 (Influenza A virus H3N2)?
A: 10.1 µM

Q: And the EC90 (Influenza A virus H3N2)?
A: > 50 µM

Q: What about the Activity (Influenza B virus) of the same compound?
A: inactive

Q: What about the Activity (Saccharomyces cerevisiae) of the same compound?
A: Non-Toxic

Q: What about the inhibition [4] of the same compound?
A: Active

Q: What about the Activity (Influenza A virus [5]) of the same compound?
A: inactive

Q: And the inhibition [6]?
A: Active

Q: What about the Activity [7] of the same compound?
A: inactive

Q: And the Kinetic_solubility [8]?
A: 3 µM

Q: What about the remaining at 0 min [9] of the same compound?
A: 100%

Q: And the remaining at 0.25 h [10]?
A: 74%

Q: And the remaining at 0.5 h [11]?
A: 60%

Q: For `Cc1nn(-c2ccc(Cl)cc2)c2nc(N)c(C#N)c(-c3ccc(O)c(O)c3)c12`, which “fold change (FC)” value (Influenza A virus [1]) is on record?
A: 256

Q: What about the Activity (MDCK) of the same compound?
A: Non-Toxic

Q: What about the EC50 (Influenza A virus [2]) of the same compound?
A: > 50 µM

Q: And the EC90 (Influenza A virus [2])?
A: > 50 µM

Q: What about the CC50 at 5 day [3] of the same compound?
A: 20.4 to 31.9 µM

Q: And the EC50 (Influenza A virus H3N2)?
A: > 50 µM

Q: And the EC90 (Influenza A virus H3N2)?
A: > 50 µM

Q: And the Activity (Influenza B virus)?
A: inactive

Q: What about the Activity (Saccharomyces cerevisiae) of the same compound?
A: Non-Toxic

Q: What about the inhibition [4] of the same compound?
A: Active

Q: What about the Activity (Influenza A virus [5]) of the same compound?
A: inactive

Q: And the inhibition [6]?
A: Active

Q: And the Activity [7]?
A: inactive

Q: What about the Kinetic_solubility [8] of the same compound?
A: 1.9 µM

Q: And the remaining at 0 min [9]?
A: 100%

Q: What about the remaining at 0.25 h [10] of the same compound?
A: 93%

Q: What about the remaining at 0.5 h [11] of the same compound?
A: 90%

Q: And the Papp [12]?
A: 0.34 ×10⁻⁶ cm/s

Q: And the Papp [13]?
A: 2.64 ×10⁻⁶ cm/s

Q: For `COc1cc(-c2c(C#N)c(N)nc3c2c(C)nn3-c2ccc(C)c(C)c2)cc(OC)c1OC`, which “fold change (FC)” value (Influenza A virus [1]) is on record?
A: 0

Q: And the Activity (MDCK)?
A: Non-Toxic

Q: With `COc1ccc(-c2c(C#N)c(N)nc3c2c(C)nn3-c2ccc(F)cc2)cc1OC` as the compound, how does the “fold change (FC)” value (Influenza A virus [1]) read?
A: 2

Q: What about the Activity (MDCK) of the same compound?
A: Non-Toxic

Q: For `Cc1ccc(-n2nc(C)c3c(-c4ccc(O)c(O)c4)c(C#N)c(N)nc32)cc1C`, which “fold change (FC)” value (Influenza A virus [1]) is on record?
A: 256

Q: And the Activity (MDCK)?
A: Non-Toxic

Q: What about the EC50 (Influenza A virus [2]) of the same compound?
A: 1.2 µM

Q: And the EC90 (Influenza A virus [2])?
A: 3.4 µM

Q: And the CC50 at 5 day [3]?
A: 24.5 to 39.3 µM

Q: What about the EC50 (Influenza A virus H3N2) of the same compound?
A: > 50 µM

Q: And the EC90 (Influenza A virus H3N2)?
A: > 50 µM

Q: And the Activity (Influenza B virus)?
A: inactive

Q: And the Activity (Saccharomyces cerevisiae)?
A: Non-Toxic

Q: And the inhibition [4]?
A: Active

Q: And the Activity (Influenza A virus [5])?
A: inactive

Q: What about the inhibition [6] of the same compound?
A: Active

Q: And the Activity [7]?
A: inactive

Q: And the Kinetic_solubility [8]?
A: 11.6 µM

Q: And the remaining at 0 min [9]?
A: 100%

Q: What about the remaining at 0.25 h [10] of the same compound?
A: 78%

Q: And the remaining at 0.5 h [11]?
A: 64%

Q: Which results are given for `COc1ccc(-c2c(C#N)c(O)nc3c2c(C)nn3-c2ccc(F)cc2)cc1OC`?
A: fold change (FC) (Influenza A virus [1]): 0; Activity (MDCK): Non-Toxic
